Test results: ChEMBL document CHEMBL1121906, “2-(Aminomethyl)phenols, a new class of saluretic agents. 2. Synthesis and pharmacological properties of the 5-aza isostere of 2-(aminomethyl)-4-(1,1-dimethylethyl)-6-iodophenol” (1981)
Values joined by “and” are separate entries in the source; they are usually repeats but may differ in a detail not shown here. Equal entries are not always repeated.

Columns and labels:
[1] = test system: Rattus norvegicus; experiment: The saluretic(Cl-) effect of compound was measured in rats after oral administration at 9 mg/kg dose; Cl-mequiv*100/cage=14; assay type: functional
[2] = test system: Rattus norvegicus; experiment: The saluretic (Na+) effect of compound was measured in rats after oral administration at 81 mg/kg dose; Na+ mequiv*100/cage; assay type: functional
[3] = test system: Rattus norvegicus; experiment: The saluretic(Cl-) effect of compound was measured in rats after oral administration at 81 mg/kg dose; Cl-mequiv*100/cage=14; assay type: functional
[4] = test system: Canis familiaris; experiment: The saluretic(K+) effect of compound was measured in dogs after iv administration at 3 mg/kg dose; K+mequiv/min=20; assay type: functional, Canis lupus familiaris
[5] = test system: Rattus norvegicus; experiment: The saluretic(K+) effect of compound was measured in rats after oral administration at 27 mg/kg dose; K+mequiv*100/cage=14; assay type: functional
[6] = test system: Rattus norvegicus; experiment: The saluretic(K+) effect of compound was measured in rats after oral administration at 9 mg/kg dose; K+mequiv*100/cage=14; assay type: functional
[7] = test system: Rattus norvegicus; experiment: The saluretic (Na+) effect of compound was measured in rats after oral administration at 27 mg/kg dose; Na+ mequiv*100/cage; assay type: functional
[8] = test system: Rattus norvegicus; experiment: The saluretic(Cl-) effect of compound was measured in rats after oral administration at 3 mg/kg dose; Cl-mequiv*100/cage=14; assay type: functional
[9] = test system: Rattus norvegicus; experiment: The saluretic(Cl-) effect of compound was measured in rats after oral administration at 27 mg/kg dose; Cl-mequiv*100/cage=14; assay type: functional
[10] = test system: Rattus norvegicus; experiment: Saluretic(Na+) effect of compound was measured in rats after oral administration at 3 mg/kg dose; Na+ mequiv*100/cage; assay type: functional
[11] = test system: Rattus norvegicus; experiment: The saluretic (Na+) effect of compound was measured in rats after oral administration at 9 mg/kg dose; Na+ mequiv*100/cage; assay type: functional
[12] = test system: Canis familiaris; experiment: The saluretic(Cl-) effect of compound was measured in dogs after iv administration at 3 mg/kg dose; Cl-mequiv/min=303; assay type: functional, Canis lupus familiaris
[13] = test system: Rattus norvegicus; experiment: The saluretic(K+) effect of compound was measured in rats after oral administration at 81 mg/kg dose; K+mequiv*100/cage=14; assay type: functional
[14] = test system: Canis familiaris; experiment: The saluretic(Na+) effect of compound was measured in dogs after iv administration at 3 mg/kg dose; Na+ mequiv/min=279; assay type: functional, Canis lupus familiaris
[15] = test system: Rattus norvegicus; experiment: Mean arterial pressure was measured in hypertensive rat at dose of 20 mg/kg, po; assay type: functional, Artery
How it was run: (§1)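 Spontaneously hypertensive rats received the compound orally. The read-out was the maximum fall in mean arterial pressure (mmHg ± SE) and the duration of effect in hours. The number of rats varied by treatment, and the protocol follows an earlier report.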

[16] = test system: Rattus norvegicus; experiment: The saluretic(K+) effect of compound was measured in rats after oral administration at 3 mg/kg dose; K+mequiv*100/cage=14; assay type: functional
[17] = test system: Canis familiaris; experiment: The saluretic(K+) effect of compound was measured in dogs after iv administration at 2 mg/kg dose; K+mequiv/min=20; assay type: functional, Canis lupus familiaris
[18] = test system: Canis familiaris; experiment: The saluretic(Na+) effect of compound was measured in dogs after iv administration at 2 mg/kg dose; Na+ mequiv/min=279; assay type: functional, Canis lupus familiaris
[19] = test system: Canis familiaris; experiment: The saluretic(Cl-) effect of compound was measured in dogs after iv administration; Cl-mequiv/min=303
[20] = test system: Rattus norvegicus; experiment: The saluretic(Cl-) effect of compound was measured in rats after oral administration at 81 mg/kg dose.; assay type: functional
[21] = test system: Rattus norvegicus; experiment: The saluretic (Na+)effect of compound was measured in rats after oral administration at 81 mg/kg dose; assay type: functional
[22] = test system: Canis familiaris; experiment: The saluretic(Na+) effect of compound was measured in dogs after iv administration at 5 mg/kg dose; Na+ mequiv/min=279
[23] = species on record: Rattus norvegicus; experiment: Duration of effect was measured in hypertensive rat.; assay type: functional; how it was run: as §1
[24] = test system: Rattus norvegicus; experiment: The saluretic(Cl-) effect of compound was measured in rats after oral administration at 3 mg/kg dose; assay type: functional
[25] = test system: Canis familiaris; experiment: The saluretic(Cl-) effect of compound was measured in dogs after iv administration at 5 mg/kg dose; Cl-mequiv/min=303
[26] = test system: Rattus norvegicus; experiment: The saluretic(K+) effect of compound was measured in rats after oral administration at 81 mg/kg dose.; assay type: functional
[27] = test system: Rattus norvegicus; experiment: The saluretic(K+) effect of compound was measured in rats after oral administration at 3 mg/kg dose; assay type: functional
[28] = test system: Rattus norvegicus; experiment: The saluretic(Na+) effect of compound was measured in rats after oral administration at 27 mg/kg dose; Na+ mequiv*100/cage; assay type: functional
[29] = test system: Canis familiaris; experiment: The saluretic(K+) effect of compound was measured in dogs after iv administration at 5 mg/kg dose; K+mequiv/min=20
[30] = species on record: Rattus norvegicus; experiment: Duration of effect was measured in hypertensive rat; assay type: functional; how it was run: as §1
[31] = test system: Rattus norvegicus; experiment: Saluretic(Na+) effect of compound was measured in rats after oral administration at 3 mg/kg dose; Na+ mequiv x 100/cage; assay type: functional
[32] = test system: Rattus norvegicus; experiment: The saluretic(Cl-) effect of compound was measured in rats after oral administration at 3 mg/kg dose; Cl- mequiv x 100/cage =14; assay type: functional
[33] = test system: Rattus norvegicus; experiment: Mean arterial pressure was measured in hypertensive rat at dose of 20 mg/kg, ip; details: route intraperitoneal
[34] = test system: Rattus norvegicus; experiment: The saluretic(K+) effect of compound was measured in rats after oral administration at 3 mg/kg dose; K+ mequiv x 100/cage=14; assay type: functional

Row | Compound | Diuretic effects [1] | Diuretic effects [2] | Diuretic effects [3] | Diuretic effects [4] | Diuretic effects [5] | Diuretic effects [6] | Diuretic effects [7] | Diuretic effects [8] | Diuretic effects [9] | Diuretic effects [10] | Diuretic effects [11] | Diuretic effects [12] | Diuretic effects [13] | Diuretic effects [14] | Diuretic effects [16] | Diuretic effects ([9]; 27 mg/kg) | Max fall ([15]; dose 20 mg/kg) [mmHg] | also measured
1 | CC(C)(C)c1cc(I)c(O)c(CN)c1 | 364 | 351 | 489 | 66 | 88 | 77 | 319 | 211 | 435 | 146 | 270 | 822 | 99 | 716 | 51 |  |  | Max fall ([15]; dose 0.312 mg/kg, in the assay text read “0.312 mg/kg” for “20 mg/kg”): 26 mmHg
2 | NS(=O)(=O)c1cc(C(=O)O)c(NCc2ccco2)cc1Cl [FUROSEMIDE] | 22 | 244 |  |  | 55 | 14 | 125 |  |  |  | 7 |  | 77 |  |  | 213 and 370 |  | Diuretic effects [17]: 141; Diuretic effects [18]: 960; Max fall ([15]; dose 30 mg/kg, in the assay text read “30 mg/kg” for “20 mg/kg”): 12 mmHg; Diuretic effects [19]: 1081
3 | CC(C)(C)c1cc(CN)c(O)c(I)n1 |  |  |  |  |  |  | 276 |  |  | 178 |  |  |  |  |  | 351 and 444 | 13 | Diuretic effects ([5]; 27 mg/kg): 63 and 83; Diuretic effects [20]: 528; Diuretic effects [21]: 330; Diuretic effects [22]: 611; Duration [23]: >24 h; Diuretic effects [24]: 279; Diuretic effects [25]: 729; Diuretic effects [26]: 108; Diuretic effects [27]: 51; Diuretic effects [28]: 276; Diuretic effects [29]: 48
4 | NS(=O)(=O)c1cc2c(cc1Cl)NCNS2(=O)=O [HYDROCHLOROTHIAZIDE] |  |  | 143 | 33 | 34 |  |  | 154 | 156 |  |  | 156 | 37 | 166 | 34 |  | 25 | Duration [30]: <8 h and 12 h
5 | CC(C)(C)c1cc(CN)c(O)cn1 | 11 | 63 | 98 | 20 | 15 | 7 | 22 |  | 37 |  | 8 | 303 | 23 | 279 |  |  |  | Diuretic effects [31]: 14; Diuretic effects [32]: 14; Max fall [33]: 12 mmHg; Diuretic effects [34]: 14
